Screens: PubChem, several laboratories
Sampled rows, rich in hits. Any-hit rate of the full collection: about 2.2%.
CendR NRP1 mod – NRP-1/CendR interaction modulation. 0.85% of 360,000 active. inhibition, % at 25 µM. O14786. FAM-RPARPAR peptide binding to NRP-1, fluorescence polarization;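 active = inhibition or corrected inhibition above about 18%, plus a signal ratio from 0.5 to 1.5, limit read from the data, passing the limit was not always enough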
ASAP1 GAP inh – inhibitors of human ASAP1 ArfGAP activity | 0.19% of 360,000 active | Q9ULH1 | AID 624377 | ASAP1-stimulated ARF1 GTP hydrolysis, GDP FP detection | inhibition, % at 16.5 µM; in the data active = inhibition above about 25%;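 also: 0% = vehicle with enzyme and substrate and 100% = no enzyme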
Target sequence (Q9ULH1 325-724 limits assumed): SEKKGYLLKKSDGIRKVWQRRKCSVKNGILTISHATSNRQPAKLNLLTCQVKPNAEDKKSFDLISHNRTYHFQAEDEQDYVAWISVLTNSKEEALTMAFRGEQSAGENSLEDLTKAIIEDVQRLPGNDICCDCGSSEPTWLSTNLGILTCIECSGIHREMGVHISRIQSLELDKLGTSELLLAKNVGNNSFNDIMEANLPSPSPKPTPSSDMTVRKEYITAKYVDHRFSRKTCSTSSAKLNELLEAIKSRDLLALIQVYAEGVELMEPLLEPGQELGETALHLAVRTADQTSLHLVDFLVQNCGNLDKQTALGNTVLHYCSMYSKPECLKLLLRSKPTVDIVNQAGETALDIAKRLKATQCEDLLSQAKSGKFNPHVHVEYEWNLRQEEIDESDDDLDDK
ARFGAP1 inh – inhibits rat ARF GTPase activating protein 1. Q62848. Arfgap1-stimulated ARF1 GTP hydrolysis, GDP FP detection. inhibition, % at 16.5 µM. 0.26% of 360,000 active;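 active = inhibition above a per-plate limit, mean inhibition of low control wells plus 3 SD, cut at about 25% in these data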;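 also: 0% = DMSO wells with enzyme and 100% = wells lacking Arfgap1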
Target sequence (Q62848 1-136 limits assumed): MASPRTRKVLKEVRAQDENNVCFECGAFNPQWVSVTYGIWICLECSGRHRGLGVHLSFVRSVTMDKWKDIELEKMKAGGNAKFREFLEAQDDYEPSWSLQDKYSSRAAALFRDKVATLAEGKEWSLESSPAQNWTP
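Assay system: purified rat His6-Arfgap1 residues 1-136 (GAP domain); Reagent: human Δ17 ARF1 bound to GTP; Dosing: 16.5 µM single point, 1.26% DMSO; Times: GTP hydrolysis reaction 2 h at 25 °C; Signal: FP, GDP Alexa 633 tracer displaced from anti-GDP antibody, 620/688 nm; Measure: % inhibition from polarization.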
V-ATPase pH – alters yeast V-ATPase proton transport; S. cerevisiae, pHLuorin cytosolic pH fluorescence; response, % at 10 µM; 0.37% of 350,000 active; in the data active = response mostly above about 7.3%, no sharp cut-off; inactive = mostly below about 5.4%; also: actives read high
Granule exo inh – lytic granule exocytosis inhibition; TALL-104 LAMP-1 surface exposure, flow cytometry; cells stimulated with thapsigargin and PMA; inhibition, % at 10 µM; 0.66% of 360,000 active;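 active = inhibition above about 55%, limit read from the data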
Starred values were filed as active, the others as inactive; ? = inconclusive; . = not tested or not shown.

SMILES	CendR NRP1 mod	ASAP1 GAP inh	ARFGAP1 inh	V-ATPase pH	Granule exo inh
CCOc1ccc2[nH]c(O)c(NC(C)=O)c2c1	28*	-8	-4	3	0
CCOC(=O)N(C)[C@H]1C[C@H]2c3[nH]c4c(-c5ccccc5)cccc4c3CCN2C(=O)[C@H]1[C@H](C)O	.	2	9	.	.
O=c1ccc(N=Nc2ccccc2)ccc1O	4	-5	-15	44*	-9
O=C(Cn1cc(C(F)(F)F)cc(Cl)c1=O)Nc1cc(S(=O)(=O)N2CCOCC2)ccc1Cl	22*	0	-9	0	-2
C[C@H](O)[C@@H]1C(=O)N2CCc3c([nH]c4c(-c5ccccc5)cccc34)[C@@H]2C[C@@H]1N(C)C(=O)c1ccccc1F	.	6	-3	.	.
CCOC(=O)CSc1c(-c2cccs2)[nH]c2ccccc12	25*	12	22	3	0
CN(Cc1nc(-c2cccs2)no1)CC1COCCO1 (configuration not stated)	0	-11	8	-8	0
Cc1cc(-c2ccc(F)cc2)nc2cc(C(N)=O)nn12	26*	-7	12	2	0
CC(C)C(C(=O)NCC1CCCO1)N(C(=O)CNS(=O)(=O)c1ccccc1)C1CCCCC1 (configuration not stated)	-1	11	0	4	-9
O=C(O)CCCC(=O)OCCCc1cc2ccccc2c(=O)o1	.	0	8	.	.
CN(Cc1c(F)cccc1Cl)C(=O)c1ccc(NS(=O)(=O)c2ccc3[nH]c(=O)[nH]c3c2)cc1	-4	-2	-4	1	-4
CNc1c(NS(=O)(=O)c2ccc(CC(C)C)cc2)c(=O)oc2ccccc12	-1	1	-1	4	6
CC1(c2ccc3noc(-c4ccccc4)c3c2)OCCO1	-4	8	5	-3	-5
O=C(CN(CC1CCCO1)C(=O)CNS(=O)(=O)c1ccc(Cl)cc1)NCC1CCCO1 (configuration not stated)	30*	-9	-12	0	0
Cc1cccc(NC(=S)N/N=C/c2ccc(Cl)c([N+](=O)[O-])c2)c1	27*	-4	5	3	-4
CN1CC[C@@H]2CN(S(=O)(=O)c3ccccc3)[C@H](c3ccccc3Br)C[C@@H]21	.	-12	5	.	.
CCN(CC)CCCNC(=O)C1c2ccccc2C(=O)N1Cc1ccc(C)cc1 (configuration not stated)	19*	5	3	-1	5
COc1cc(OC)c(CN2CCC(Cc3ccccc3)CC2)cc1Br	-1	-16	18	-3	0
O=C(Cc1csc(NC(=O)Nc2ccc(Cl)cc2)n1)NCc1cccnc1	34*	-6	4	-1	-1
CCOC(=O)c1cc(OC(=O)Cc2ccc(OC)c(S(=O)(=O)N3CCOCC3)c2)cc(C(=O)OCC)c1	2	1	-4	2	-2
COc1ccccc1N(C(=O)CNC(=O)c1ccco1)C(C(=O)NC1CCCC1)c1ccco1 (configuration not stated)	18*	-4	11	-1	32
CN(C(=O)COC(=O)C1CCN(S(=O)(=O)c2c(Cl)cccc2Cl)CC1)C1CCS(=O)(=O)C1 (configuration not stated)	7	0	-9	-1	-5
COC(=O)C1=C(C)N(CC(C)C)C(=S)NC1c1cccc(OC)c1 (configuration not stated)	.	17	13	.	.
O=C(Nc1ccc(F)c(Cl)c1)C1Cc2c(-c3ccco3)ccnc2O1 (configuration not stated)	-8	9	3	.	-5
CCOC(=O)c1c(C)oc2c1c(C=NCCO)c(O)c1ccccc12	35*	2	-4	4	18
SMILES	CendR NRP1 mod	ASAP1 GAP inh	ARFGAP1 inh	V-ATPase pH	Granule exo inh
Cc1nc(SCC(=O)NCC2CCCO2)c2c3c(sc2n1)CCCC3 (configuration not stated)	30*	11	-16	0	-8
COc1ccc(CC(=O)NC2=NCCS2)cc1	0	11	-1	1	-1
Cn1c(Cc2ccccc2)nnc1SCC(=O)NC1CC1	-5	7	-2	4	-10
Cc1n[nH]c(C)c1S(=O)(=O)N1CCOCC1	27*	-9	1	3	?
Cc1cc(Cl)ccc1OC(C)C(=O)Nc1ccc([N+](=O)[O-])cn1 (configuration not stated)	26*	-1	12	-1	?
O=C1C=C(O)c2cccc3cccc1c23	41*	2	5	-4	-12
COc1cccc(N2[C@@H](CC(C)=O)c3ccc(/C=C/C(C)=O)cc3S2(=O)=O)c1	22*	-9	0	2	3
Cc1nn(CCCC(=O)Nc2cc(Oc3ccccc3)cc([N+](=O)[O-])c2)c(C)c1[N+](=O)[O-]	1	7	15	2	2
COC(=O)CC1C(=O)NCCN1C(=S)Nc1ccc(F)cc1 (configuration not stated)	36*	-11	-12	0	-3
CCOC(=O)[C@@H]1[C@H]2COc3cc(OC)ccc3[C@H]2N2C(=O)N(c3cccc(F)c3)C(=O)[C@@]12C	25*	-4	1	2	-5
COC(=O)c1ccccc1NC(=O)CSc1nc(C)cc(C)n1	45*	-19	4	4	0
Cc1cccc(NS(=O)(=O)c2cccs2)c1	36*	8	5	5	1
Cc1nnc2n(-c3ccccc3)c(=O)c3c4c(sc3n12)CC(C)CC4 (configuration not stated)	3	1	-6	5	-2
COc1cc(CN2C[C@@H](CO)O[C@@H](n3cnc4c(N5CCN(c6ccccc6)CC5)ncnc43)C2)cc(OC)c1OC	37*	-16	1	.	-4
CCN(C[C@H]1N[C@@](CC)(C(=O)OC)[C@H]2C(=O)N(C)C(=O)[C@@H]12)S(=O)(=O)c1ccc(OC)cc1	28*	14	4	4	2
CCN1/C(=C/C(C)=C/c2sc3ccccc3[n+]2CC)Sc2ccccc21	-264	10	6	1	82*
COc1cc(NC(=O)[C@@H](Cc2ccccc2)NC(=O)[C@H]2O[C@@H](n3ccc(=O)[nH]c3=O)[C@H](O)[C@@H]2O)cc(OC)c1OC	.	-2	12	.	.
CCCCCCCCN1C(=O)[C@@H](CC(=O)NCc2ccc(C)o2)C[C@@]2(C(=O)OC)C1=C[C@H](C1CCCC1)O[C@@H]2C	.	6	-3	.	.
CCn1c2ccccc2c2cc(NC(=O)c3coc(=O)c(Br)c3)ccc21	134	-4	20	.	4
CC(C)=CC(O)C/C(C)=C/COc1ccc2ccc(=O)oc2c1 (configuration not stated)	26*	4	-8	1	0
Cc1csc(SCC(=O)Nc2cc(S(=O)(=O)N3CCCC3)ccc2Cl)n1	5	2	3	4	-2
Nc1c(Cl)cc(C2=NCCn3c2c2ccc([N+](=O)[O-])cc2[n+]3[O-])cc1Cl	-15	5	-2	-1	82*
